Screening data as filed in PubChem.
RanGTP-Imp inh – disruptors of Ran-importin-beta complex formation – biochemical, FRET, CFP-Ran, YFP-importin-beta, homogeneous, primary screen. cell-free CFP-Ran/YFP-importin-beta FRET ratio. 300,000 compounds, 1.1% hits. inhibition, % (test concentration not listed);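 active means more than half of the replicate wells show a fall in the fluorescence ratio signal beyond about 16%, limit read from the data, passing the limit was not always enough; inconclusive means exactly half of the replicate wells pass the set limit; inactive means fewer than half of replicates pass the limit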;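 further: 0% = DMSO wells and 100% = Ran loaded with GDP instead of GTP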
Runt-CBFb FRET – inhibitors of human RUNX1 Runt domain binding to CBFb. Q01196+Q13951. Cerulean-Runt/Venus-CBFb FRET ratio 530/480, 1 h. inhibition, % at 20 µM. 220,000 compounds, 0.46% hits. AID 1496;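 active means inhibition over about 50% at 20 µM in the single-dose screen, limit read from the data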;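 further: 0% = DMSO wells and 100% = excess unlabeled CBFb competitor control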
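Buffer or medium: Tris pH 7.5 buffer with BSA. Assay system: Cerulean-labeled Runt domain protein. Amount: each fluorescent fusion protein 100 nM. Read-out basis: loss of energy transfer signal. Incubation: 1 h compound exposure, room temperature. Probe or stimulus: Venus-CBFb binding partner, 100 nM. Detection: FRET, excitation 422 nm, emission at 530 and 480 nm.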
Runt-SMMHC FRET – Runt domain-CBFb-SMMHC interaction inhibition. Q01196+Q13951. Cerulean-Runt/Venus-CBFb-SMMHC FRET ratio 530/480, 1 h. inhibition, % at 20 µM. 220,000 compounds, 0.74% hits;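 active means mean inhibition across duplicate retests at 20 µM reaching about 50%, limit read from the data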;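 further: 0% = DMSO wells and 100% = wells with excess untagged CBFb-SMMHC; inhibitors lower the FRET ratio by blocking Runt binding to CBFb-SMMHC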
Efa HMGR inh – E. faecalis class II HMG-CoA reductase inhibition; purified E. faecalis HMGR, NADPH absorbance 340 nm kinetic; inhibition, % at 10 µM; 190,000 compounds, 0.41% hits; AID 1066;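 active means inhibition above a set limit, the median over all tested compounds plus 3 SD, cut at about 9.5% in these data; inconclusive means no clear call, values can overlap the other calls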;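 further: enzyme runs in reverse so mevalonate oxidation gives rising NADPH absorbance; 0% = complete reaction with DMSO and 100% = background rate lacking mevalonate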
Wee1 degr inh – blocks degradation of human Wee1 kinase; P30291; HeLa Luc-Wee1K328M stability, luciferase luminescence; 100% = proteasome inhibitor MG132 effect; reporter increase, % at 5 µM; 220,000 compounds, 1.2% hits;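 active means activation above the mean of all tested compounds plus 3 SD, set per screening run, cut at about 8.8% in these data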;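 further: cells exposed to compound for 20 h before luminescence read; 0% = DMSO alone and 100% = MG132 at 30 µM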
Target sequence (P30291 whole entry K328M): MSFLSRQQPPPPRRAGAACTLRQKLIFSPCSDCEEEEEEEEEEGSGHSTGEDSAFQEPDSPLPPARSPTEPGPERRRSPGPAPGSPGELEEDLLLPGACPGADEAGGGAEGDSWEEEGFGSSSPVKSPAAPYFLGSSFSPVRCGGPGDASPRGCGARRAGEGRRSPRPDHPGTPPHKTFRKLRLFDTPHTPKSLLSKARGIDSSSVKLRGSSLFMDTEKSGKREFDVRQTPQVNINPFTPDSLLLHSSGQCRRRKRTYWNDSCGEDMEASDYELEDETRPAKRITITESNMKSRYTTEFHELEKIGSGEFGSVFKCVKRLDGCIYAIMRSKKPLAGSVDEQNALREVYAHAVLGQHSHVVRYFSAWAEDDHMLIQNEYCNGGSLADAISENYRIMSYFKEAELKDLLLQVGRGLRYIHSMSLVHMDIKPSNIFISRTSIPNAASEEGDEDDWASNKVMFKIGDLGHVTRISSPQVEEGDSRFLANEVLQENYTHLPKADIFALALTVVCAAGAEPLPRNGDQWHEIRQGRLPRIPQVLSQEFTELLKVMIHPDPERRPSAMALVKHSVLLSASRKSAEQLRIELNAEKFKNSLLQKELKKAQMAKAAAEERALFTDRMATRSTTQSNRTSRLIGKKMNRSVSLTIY
PHOSPHO1 block – PHOSPHO1 (human) inhibition. recombinant PHOSPHO1, absorbance phosphatase assay. inhibition, % at 13.3 µM. 290,000 compounds, 1.1% hits; in the data active means inhibition above about 60%
* hit, by the source's call; ? = inconclusive; . = not tested or not shown. Only some compounds are listed: those with a hit (about 3.4% of all), similar ones and a draw of the others.

SMILES	RanGTP-Imp inh	Runt-CBFb FRET	Runt-SMMHC FRET	Efa HMGR inh	Wee1 degr inh	PHOSPHO1 block
COc1ccc(NC(=O)N(Cc2cc3ccc(OC)cc3[nH]c2=O)CC2CCCO2)cc1 (centres undefined)	?	-1.1	-3.0	16.6*	3.6	41.1
O=C(NC(=O)c1csnn1)Nc1ccccc1Cl	5.1	.	.	.	.	17.6
COc1cccc(CN(C)CC(=O)Nc2cc3oc4ccccc4c3cc2OC)c1	1.0	-1.0	-3.0	-6.0	9.9*	-38.1
CNc1nc(C)c(C(C)(C)C)s1	-3.9	3.1	0.1	.	-1.3	31.6
CC1CCCCN1S(=O)(=O)c1ccc2c(c1)C(C)(C)C(=O)N2C (centres undefined)	5.6	.	.	.	.	7.0
Nc1c(C(=O)OCC2CCCO2)c2nc3ccccc3nc2n1C1CCCCC1 (centres undefined)	0.3	23.6	67.3*	-1.7	-2.2	3.6
O=C1c2ccccc2NC(c2ccc(Cl)cc2Cl)N1Cc1ccccc1 (centres undefined)	-10.4	-1.5	-5.5	-0.1	2.4	18.2
COc1ccc(NC(=O)Nc2sc(=S)n(C)c2C)cc1	.	5.6	1.9	-6.2	12.5*	10.5
CC(O)CNc1nc2c(c(=O)n(Cc3ccccc3)c(=O)n2C)n1C (centres undefined)	-0.2	.	.	.	.	22.7
CCOc1cc(C(=O)N/N=C(\C)Cc2ccc(OC)cc2)cc(OCC)c1OCC	2.2	-0.8	3.8	-1.5	0.9	-5.1
Cc1noc(C)c1COc1cccc(C(=O)OCC(=O)N2CC(=O)Nc3ccccc32)c1	3.8	2.6	-2.8	0.0	17.7*	45.0
CC(=O)c1cccc(NC2c3ccccc3C(=O)N2Cc2ccc3c(c2)OCO3)c1 (centres undefined)	-1.2	0.9	2.9	-3.1	9.1*	-9.0
O=C(CCC(=O)Nc1ccc(Cl)cc1Cl)N/N=C/c1ccc([N+](=O)[O-])o1	0.9	11.1	32.8	-5.2	0.5	-6.2
COc1ccc(Cn2c(O)c(C=Nc3ccccc3)c3ccccc3c2=O)cc1	-5.5	-6.8	-19.6	-9.0	-1.3	-6.4
COc1ccc2[nH]c(C(=O)N3CCNCC3)cc2c1OC	-0.8	.	.	.	.	-3.4
CCN(CC)CC(=O)Nc1ccc(/C(C)=N/NC2=NCCN2)cc1	?	0.6	1.3	9.7*	-1.3	-19.6
Cc1cc(SCC(=O)OC(C)C(=O)N(C)c2ccccc2)nc2ccccc12 (centres undefined)	-2.7	.	.	.	.	.
COc1ccc(CCC(=O)N2CCCC(Nc3ccc(C)c(C)c3)C2)cc1OC (centres undefined)	4.8	.	.	.	.	14.0
Cc1cccc2cc(C#N)c(N3CCC(O)CC3)nc12	28.5*	35.5	70.6*	-0.7	2.6	-10.1
COC(=O)C1(CCSC)NC(c2ccc(O)cc2)C2C(=O)N(c3ccc(F)cc3)C(=O)C21 (centres undefined)	4.7	.	.	.	.	55.8
CCc1cc(C(=O)N2CCCC(C(=O)c3ccc(Oc4ccccc4)cc3)C2)n(C)n1 (centres undefined)	-0.6	.	.	.	.	29.0
COc1ccc(S(=O)(=O)NC(C)C(=O)NCCN2CCOCC2)cc1Cl (centres undefined)	3.5	.	.	.	.	-17.4
Cc1ccc(-c2nnc(SCc3nc4ccccc4[nH]3)n2Cc2ccco2)cc1	?	6.6	0.7	-3.0	0.3	93.6*
Cc1ccc(OCc2nnc(SCC(=O)C(C)(C)C)n2Cc2ccco2)cc1	-3.3	-1.8	-0.1	-0.1	-2.1	61.0*
COc1ccc(/C=N/NC(=O)c2cc(C3CC3)[nH]n2)cc1OC	1.3	0.0	-3.4	.	1.6	33.1
SMILES	RanGTP-Imp inh	Runt-CBFb FRET	Runt-SMMHC FRET	Efa HMGR inh	Wee1 degr inh	PHOSPHO1 block
COc1ccc(OC)c(C2CC(=O)N3CN(c4cccc(Cl)c4C)CSC3=C2C#N)c1 (centres undefined)	-209.0	18.6	44.8	.	-1.1	92.8*
N/C(Cn1cncn1)=N\NC(=O)C(=O)Nc1ccccc1	5.5	-1.4	0.8	-2.8	-1.6	29.2
COC(=O)c1ccccc1NC(=S)N(C)C	-2.8	-4.5	-1.4	.	0.2	-5.3
COc1ccc(-c2ccc(-c3noc(-c4ccccc4)n3)c(OC)n2)cc1	29.8*	5.6	20.6	3.6	-1.0	3.6
COc1ccc(S(=O)(=O)N2CCN(CC(=O)NC3CC3)CC2)cc1	3.0	.	.	.	.	61.6*
Cc1ccccc1-n1c(=O)c2ccccc2n(CC(=O)NCc2ccco2)c1=O	2.3	2.7	-2.5	-2.3	-0.2	18.4
Cc1ccc(C(=O)NC(=S)NNS(=O)(=O)c2ccccc2)cc1	?	.	.	0.0	-4.3	62.4*
O=C(CSc1nnc(-c2ccccc2)o1)c1nnc(-c2ccccc2)o1	-1.4	-0.1	-6.5	-3.0	-3.8	93.5*
CCn1cc(C2C(C(=O)Nc3ccc(Br)cn3)=C(C)NC3=C2C(=O)CCC3)c(C)n1 (centres undefined)	3.2	29.9	73.5*	-4.3	-0.7	-3.4
CCc1ccc(-c2cc(C(F)(F)F)n3nc(C(=O)Nc4c(C)nn(Cc5ccccc5C)c4C)cc3n2)s1	35.0*	7.1	11.9	1.7	-1.6	3.2
CC1(C)Cc2c(sc3c2c(=N)n(Cc2ccco2)c(=O)n3CC(=O)Nc2ccccc2)CO1	?	-1.8	0.1	0.9	-0.7	5.7
CNS(=O)(=O)c1cccc(C(=O)OCC(=O)Nc2ccc(Cl)cc2F)c1	3.8	0.3	-2.1	.	9.8*	11.9
Cc1ccc(-n2c(-c3nn(C)c(C)c3Cl)n[nH]c2=S)cc1	-0.6	-1.5	17.4	-7.9	-1.5	95.0*
CNC(=S)N=Nc1c(O)[nH]c2ccccc12	-1.1	-2.0	2.6	-1.3	-2.0	4.5
O=c1[nH]c(CSc2nc3ccccc3s2)nc2ccccc12	1.9	1.9	1.9	.	9.0*	11.1
COCCNC(=O)c1cc2c(=O)n3cccc(C)c3nc2n(Cc2ccncc2)c1=N	192.3*	11.7	40.3	-1.4	-1.5	10.5
O=C(Nc1ccc(Cl)cc1)[C@@H]1[C@@H]2C(=O)N(c3cccc(F)c3)C(=O)[C@@H]2[C@H]2C=CC=NN21	0.9	-0.5	-3.4	.	0.1	-48.3
S=c1[nH]nc(C2COc3ccccc3O2)o1 (centres undefined)	-2.2	2.0	-18.8	1.7	-1.3	96.2*
Cc1cc(NCCOCCO)n2c(nc3ccccc32)c1C#N	21.3*	.	.	.	.	37.3
Fc1ccc(-c2nc(-c3cccs3)no2)cc1	2.8	-0.6	2.2	.	15.0*	27.3
Cc1cccc(NC(=S)NCc2ccccc2)c1C	6.1	.	.	.	.	.
Cc1cc(C)n(-c2ccc(C(=O)Nc3ccccc3N3CCOCC3)cc2)n1	5.7	-2.7	0.7	0.0	7.5	35.1
CN(CCC(=O)Nc1ccc2c(c1)OCO2)Cc1ccccc1	-3.7	-1.5	0.7	-2.1	10.1*	-1.1
